In one assay the test system is Serratia plymuthica. Put plainly: Antibacterial activity against Serratia plymuthica C48 by paper disk diffusion method. It counts as functional. In short, it runs like this: (§1)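 Strains taken from the lab's own culture collection. Tested by paper disk diffusion, following the group's earlier published method. Each MIC was determined in triplicate.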
A further assay concerns Escherichia coli. Put plainly: Antibacterial activity against Escherichia coli 6r3 by paper disk diffusion method. It counts as functional. In short, it runs like this:
as §1
In general terms: Agar diffusion results depend on both activity and mobility in agar.

For assay [1], the system named is Acinetobacter calcoaceticus. Description: Antibacterial activity against Acinetobacter calcoaceticus DSM 586 by paper disk diffusion method. The assay is classed as functional. The method in brief: as §1
Another assay concerns Stutzerimonas stutzeri. Put plainly: Antibacterial activity against Pseudomonas stutzeri A1501 by paper disk diffusion method. It counts as functional. The method in brief:
as §1

For a further assay, the system named is L6. Description: Cytotoxicity against rat L6 cells after 70 hrs by Alamar Blue assay. The note with it: L6, 70 h. In general terms: The colour change of resazurin is a common sign of viable cells or microbes.
In another assay the test system is Plasmodium falciparum. Description: Antiplasmodial activity against chloroquine-sensitive Plasmodium falciparum NF54 after 48 hrs by [3H]-hypoxanthine incorporation assay. It counts as functional, organism-based. The method in brief: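 Asexual blood-stage parasites in hypoxanthine-free RPMI 1640 with HEPES, NaHCO3, neomycin and Albumax, in human A+ erythrocytes (2.5% hematocrit, 0.3% parasitemia). Eleven 3-fold dilutions (100 to 0.002 μg/mL) from DMSO stocks. Incubated at 37 °C in 4% CO2/3% O2/93% N2. 3H-hypoxanthine (0.5 μCi) added at 48 h, then 24 h more. Read by scintillation counting. IC50 is the mean of two independent assays.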

Structures are written as SMILES. ≈ marks a conversion by molar mass, not a printed value. Some results are limits rather than exact numbers.

A word on the MIC: it is the least concentration at which growth counts as inhibited. Broadly, the IC50 is the concentration needed to halve the response being measured. Low values mean greater potency, high ones weaker potency.

`CN1CCN(c2cc3c(cc2F)c(=O)c(C(=O)O)cn3-c2ccc(F)cc2)CC1` [DIFLOXACIN]: the minimal inhibitory concentration (MIC) against Serratia plymuthica was 20 µg/mL (≈ 50.1 µM); in the assay on Escherichia coli it was 5 µg/mL (≈ 12.5 µM); in assay [1] it was 5 µg/mL (≈ 12.5 µM); against Stutzerimonas stutzeri, 20 µg/mL (≈ 50.1 µM).
`CCCCCC[C@@H]1[C@H]2C=C[C@@H]3[C@@H]4[C@H]2[C@H]1C[C@H]4C=C[C@H]3C(=O)O` [CRYPTOBEILIC ACID D]: the IC50 with L6 came out at 61 µM; in the assay with Plasmodium falciparum, 10.8 µM. Also, the minimal inhibitory concentration (MIC) is > 50 µg/mL in the assay with Serratia plymuthica, 50 µg/mL (≈ 166 µM) against Escherichia coli, > 50 µg/mL in assay [1] and > 50 µg/mL with Stutzerimonas stutzeri.
With `CC1(C)S[C@@H]2[C@H](NC(=O)[C@H](N)c3ccccc3)C(=O)N2[C@H]1C(=O)O` [AMPICILLIN], the MIC is 20 µg/mL (≈ 57.2 µM) in the assay on Serratia plymuthica, 5 µg/mL (≈ 14.3 µM) in the assay with Escherichia coli, 5 µg/mL (≈ 14.3 µM) in assay [1] and 20 µg/mL (≈ 57.2 µM) in the assay with Stutzerimonas stutzeri.
For the molecule `O=C(O)[C@@H]1C=C[C@@H]2C[C@H]3[C@H](Cc4ccc5c(c4)OCO5)[C@H]4C=C[C@@H]1[C@@H]2[C@H]43` [TSANGIBEILIN B], the IC50 with L6 came out at 21.5 µM; in the assay on Plasmodium falciparum, 8.2 µM. For the same molecule, the minimum inhibitory concentration (MIC) in the assay on Serratia plymuthica is > 50 µg/mL; in the assay with Escherichia coli it was 50 µg/mL (≈ 143 µM); in assay [1] it was > 50 µg/mL; against Stutzerimonas stutzeri, > 50 µg/mL.
`O=C(O)C1=CC(=O)[C@@H]2C[C@H]3[C@H](Cc4ccc5c(c4)OCO5)[C@H]4C=C[C@@H]1[C@@H]2[C@H]43` [CRYPTOBEILIC ACID C]: the half-maximal inhibitory concentration (IC50) amounted to 59.3 µM in the assay with L6 and 14 µM with Plasmodium falciparum. Besides, the minimum inhibitory concentration (MIC) (against Serratia plymuthica; against Escherichia coli; in assay [1]; against Stutzerimonas stutzeri) was > 50 µg/mL each time.
For the molecule `COc1cc([C@@H]2c3cc4c(cc3[C@H](O)[C@H]3COC(=O)[C@H]23)OCO4)cc(OC)c1OC` [PODOFILOX], the midpoint of inhibition with L6, the IC50, lay at 0.008 µM.
In the case of `CCCCCC[C@@H]1[C@H]2C=C[C@H]3C(C(=O)O)=C[C@H](O)[C@@H]4C[C@@H]1[C@@H]2[C@H]43` [CRYPTOBEILIC ACID A], the IC50 in the assay on L6 turned out to be 59.5 µM; with Plasmodium falciparum it was 17.7 µM. Further, the MIC in the assay with Serratia plymuthica was > 50 µg/mL; against Escherichia coli it was 10 µg/mL (≈ 31.6 µM); in assay [1], > 50 µg/mL; against Stutzerimonas stutzeri, > 50 µg/mL.
In the case of `CCCCCC[C@@H]1[C@H]2C=C[C@H]3C(C(=O)O)=C[C@@H](O)[C@@H]4C[C@@H]1[C@@H]2[C@H]43` [CRYPTOBEILIC ACID B], the half-inhibitory concentration (IC50) was determined as 20.4 µM in the assay on L6 and 5.35 µM in the assay with Plasmodium falciparum. Moreover, the minimum inhibitory concentration (MIC) against Serratia plymuthica was > 50 µg/mL; with Escherichia coli, 20 µg/mL (≈ 63.2 µM); in assay [1] it was 20 µg/mL (≈ 63.2 µM); against Stutzerimonas stutzeri, 10 µg/mL (≈ 31.6 µM).

The values above are taken from ChEMBL document CHEMBL2331079, “Antibacterial and antiplasmodial constituents of Beilschmiedia cryptocaryoides” (J Nat Prod, 2013).
